Experimental findings from article PMC9851027 (ACS Omega, 2023) are described below.

pEC50, pIC50: −log10 of the molar value. Peptide text beside a SMILES is read from it. * marks the point of attachment. Propionyl = CCC(=O)*

In experiment [1] the target is T1, human NMUR2 (Homo sapiens, UniProt Q9GZQ4). Put plainly: Functional in vitro FLIPR calcium mobilization assay. The format is cell-based. To be noted: SD. The essentials:
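Recombinant Chem-1 cells overexpressing full-length human NMUR2, grown in DMEM/10% FBS with selection, seeded at 5×10^5 cells/mL 16 h before assay. Loaded with Calcium 6 dye plus 2 mM probenecid for 60 min at 37 °C. Fractions given as 12-point 1:3 dilutions in HBSS/20 mM Hepes/0.1% BSA, final 1.1 μM–[…]. Read by FLIPR at 0.5 Hz as peak minus baseline fluorescence; Hill fit, mean ± standard deviation of two experiments.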

Experiment [2] addresses T1, human NMUR2. Put plainly: Competitive radioligand binding assay with [^125I]NMU-8.

T1 sequence (Q9GZQ4 whole entry): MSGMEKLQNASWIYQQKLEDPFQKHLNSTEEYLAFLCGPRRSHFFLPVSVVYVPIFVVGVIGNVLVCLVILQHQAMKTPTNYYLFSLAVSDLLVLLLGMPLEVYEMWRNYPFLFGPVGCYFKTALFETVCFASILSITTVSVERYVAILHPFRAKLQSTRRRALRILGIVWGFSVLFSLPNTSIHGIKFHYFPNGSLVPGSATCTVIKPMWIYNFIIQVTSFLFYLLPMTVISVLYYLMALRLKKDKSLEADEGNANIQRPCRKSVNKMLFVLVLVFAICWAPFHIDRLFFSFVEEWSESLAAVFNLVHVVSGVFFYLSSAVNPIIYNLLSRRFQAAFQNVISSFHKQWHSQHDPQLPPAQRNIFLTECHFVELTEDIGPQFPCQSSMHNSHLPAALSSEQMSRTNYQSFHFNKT

Turning to `CCC(=O)N[C@H](C(=O)N[C@@H](CC(C)C)C(=O)N[C@@H](CCC(N)=O)C(=O)N[C@@H](CCCNC(=N)N)C(=O)NCC(=O)N[C@@H](CO)C(=O)NCC(=O)N[C@H](C(=O)N[C@@H](C)C(=O)N[C@@H](C)C(=O)N[C@H](C(=O)N[C@@H](CC(=O)O)C(=O)N[C@@H](Cc1ccccc1)C(=O)N[C@H](C(=O)N[C@@H](CCCCN)C(=O)N[C@@H](CCCCN)C(=O)N[C@@H](CC(=O)O)C(=O)N[C@@H](Cc1c[nH]cn1)C(=O)N[C@H](C(=O)N[C@@H](C)C(=O)N[C@H](C(=O)N[C@@H](Cc1c[nH]c2ccccc12)C(=O)NCC(=O)N[C@@H](CCCNC(=N)N)C(=O)N1CCC[C@H]1C(=O)N[C@@H](Cc1ccccc1)C(=O)N[C@@H](Cc1ccccc1)C(=O)N[C@@H](CC(C)C)C(=O)N[C@@H](Cc1ccccc1)C(=O)N[C@@H](CCCNC(=N)N)C(=O)N1CCC[C@H]1C(=O)N[C@@H](CCCNC(=N)N)C(=O)N[C@@H](CC(N)=O)C(N)=O)[C@@H](C)O)[C@@H](C)O)[C@@H](C)O)C(C)C)[C@@H](C)O)[C@@H](C)CC` [fraction c] (Propionyl-ILQRGSGTAAVDFTKKDHTATWGRPFFLFRPRN-NH2), the pEC50 on human NMUR2 [1] was 8.99. At human NMUR2 [2], this molecule gave a pIC50 of 8.66.
